The text below walks through data of ChEMBL document CHEMBL1128673, “Conformationally constrained phosphotyrosyl mimetics designed as monomeric Src homology 2 domain inhibitors” (J Med Chem, 1995).

Test [1] concerns the target Growth factor receptor-bound protein 2 (Homo sapiens) (UniProt P62993). The test is described as follows: In vitro binding to Growth factor receptor bound protein 2. Summed up:
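GST–Grb2 SH2 fusion (0.5–1.0 μM, Bradford-estimated) with 35 fmol (67 nCi) [125I]Bolton–Hunter-labelled Shc pY317 phosphopeptide and varying unlabelled pTyr analogue in 20 mM Tris-HCl, 250 mM NaCl, 0.1% BSA, 10 mM DTT, pH 7.4. Glutathione-agarose was added, then overnight at 22 °C with mixing. After centrifugation at 12000g for 5 min, unwashed pellet radioactivity was gamma-counted.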

Test [2] in a line: In vitro binding to Phospholipase C-gamma SH2 domain. Put shortly:
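Competition binding used GST fusion of the PLCγ C-terminal SH2 domain (0.5–1.0 μM, Bradford) with 35 fmol (67 nCi) [125I]Bolton–Hunter-labelled PDGF pY1021 phosphopeptide plus varying unlabelled pTyr analogue. Buffer was 20 mM Tris-HCl, 250 mM NaCl, 0.1% BSA, 10 mM DTT, pH 7.4. Glutathione-agarose capture ran overnight at 22 °C with mixing, then 12000g for 5 min; pellet 125I was gamma-counted.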

Test [3] in a line: In vitro binding to p85-C SH2 domain. Summed up: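 GST fusion of the p85 PI-3 kinase C-terminal SH2 domain (0.5–1.0 μM, Bradford) with 35 fmol (67 nCi) [125I]Bolton–Hunter-labelled IRS-1 pY628 phosphopeptide and varying unlabelled pTyr analogue in 20 mM Tris-HCl, 250 mM NaCl, 0.1% BSA, 10 mM DTT, pH 7.4. Glutathione-agarose capture ran overnight at 22 °C, then 12000g for 5 min; pellet 125I was gamma-counted.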

Test [4] has as its target T1, Tyrosine-protein phosphatase non-receptor type 11 (Homo sapiens) (UniProt Q06124).
T1 sequence (whole entry): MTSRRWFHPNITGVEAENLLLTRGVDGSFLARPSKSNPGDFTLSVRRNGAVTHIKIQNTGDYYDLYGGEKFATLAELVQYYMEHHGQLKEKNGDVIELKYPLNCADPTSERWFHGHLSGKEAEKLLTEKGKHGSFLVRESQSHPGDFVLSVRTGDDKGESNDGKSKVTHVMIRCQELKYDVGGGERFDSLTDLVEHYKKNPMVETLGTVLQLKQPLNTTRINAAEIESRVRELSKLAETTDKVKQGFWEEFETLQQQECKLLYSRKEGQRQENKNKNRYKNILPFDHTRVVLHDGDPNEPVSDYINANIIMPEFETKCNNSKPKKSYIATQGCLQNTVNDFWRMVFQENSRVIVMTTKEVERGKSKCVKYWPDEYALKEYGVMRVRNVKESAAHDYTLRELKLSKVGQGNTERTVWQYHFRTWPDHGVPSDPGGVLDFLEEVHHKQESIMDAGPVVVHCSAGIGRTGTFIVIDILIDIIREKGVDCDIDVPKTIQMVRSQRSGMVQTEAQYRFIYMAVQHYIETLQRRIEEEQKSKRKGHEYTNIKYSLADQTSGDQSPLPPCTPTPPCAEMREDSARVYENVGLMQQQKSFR
The test is described as follows: In vitro binding to SH-PTP2-N (SHP-2) SH2 domain. Summed up:
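SH-PTP2 N-terminal SH2 domain as a GST fusion (0.5–1.0 μM, Bradford) was mixed with 35 fmol (67 nCi) [125I]Bolton–Hunter IRS-1 pY1172 phosphopeptide and varying unlabelled pTyr analogue in 20 mM Tris-HCl, 250 mM NaCl, 0.1% BSA, 10 mM DTT, pH 7.4. Glutathione-agarose pull-down ran overnight at 22 °C, then 12000g for 5 min, with gamma counting of unwashed pellets.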

Test [5] concerns the target Proto-oncogene tyrosine-protein kinase Src (Homo sapiens) (UniProt P12931). Kind of test: In vitro binding to Src SH2 domain.
Test [6] deals with Tyrosine-protein kinase Lck (Homo sapiens) (UniProt P06239). The test is described as follows: In vitro binding to p56 Lck SH2 domain. Summed up:
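Lck SH2 domain as a GST fusion (0.5–1.0 μM, Bradford) with 35 fmol (67 nCi) [125I]Bolton–Hunter hmT pY324 phosphopeptide and varying unlabelled pTyr analogue in 20 mM Tris-HCl, 250 mM NaCl, 0.1% BSA, 10 mM DTT, pH 7.4. Complexes were captured on glutathione-agarose overnight at 22 °C, pelleted at 12000g for 5 min, and unwashed pellets gamma-counted.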

Growth factor receptor-bound protein 2 (Homo sapiens), sequence (P62993 whole entry, looked up, the tested form may be a part): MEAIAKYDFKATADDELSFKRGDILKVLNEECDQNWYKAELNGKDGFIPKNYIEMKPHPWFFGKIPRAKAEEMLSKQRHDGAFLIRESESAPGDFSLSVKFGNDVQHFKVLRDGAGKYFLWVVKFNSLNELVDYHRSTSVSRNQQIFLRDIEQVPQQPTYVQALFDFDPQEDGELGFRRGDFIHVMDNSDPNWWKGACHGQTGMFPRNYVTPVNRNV
Proto-oncogene tyrosine-protein kinase Src (Homo sapiens), sequence (P12931 2-536 limits assumed): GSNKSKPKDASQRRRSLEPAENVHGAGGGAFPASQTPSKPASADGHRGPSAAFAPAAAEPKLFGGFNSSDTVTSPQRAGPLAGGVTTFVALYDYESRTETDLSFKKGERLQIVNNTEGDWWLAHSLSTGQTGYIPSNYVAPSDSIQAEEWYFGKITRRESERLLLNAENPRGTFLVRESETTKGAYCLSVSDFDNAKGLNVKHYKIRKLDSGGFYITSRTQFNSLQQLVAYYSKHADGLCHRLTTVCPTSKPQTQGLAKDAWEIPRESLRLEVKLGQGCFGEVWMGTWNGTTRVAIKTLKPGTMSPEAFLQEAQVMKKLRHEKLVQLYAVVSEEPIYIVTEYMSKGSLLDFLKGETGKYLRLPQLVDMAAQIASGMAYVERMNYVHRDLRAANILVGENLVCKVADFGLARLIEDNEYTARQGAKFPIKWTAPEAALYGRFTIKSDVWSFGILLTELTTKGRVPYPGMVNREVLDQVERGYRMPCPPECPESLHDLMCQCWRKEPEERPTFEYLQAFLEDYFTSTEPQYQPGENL
Tyrosine-protein kinase Lck (Homo sapiens), sequence (P06239 2-509 limits assumed): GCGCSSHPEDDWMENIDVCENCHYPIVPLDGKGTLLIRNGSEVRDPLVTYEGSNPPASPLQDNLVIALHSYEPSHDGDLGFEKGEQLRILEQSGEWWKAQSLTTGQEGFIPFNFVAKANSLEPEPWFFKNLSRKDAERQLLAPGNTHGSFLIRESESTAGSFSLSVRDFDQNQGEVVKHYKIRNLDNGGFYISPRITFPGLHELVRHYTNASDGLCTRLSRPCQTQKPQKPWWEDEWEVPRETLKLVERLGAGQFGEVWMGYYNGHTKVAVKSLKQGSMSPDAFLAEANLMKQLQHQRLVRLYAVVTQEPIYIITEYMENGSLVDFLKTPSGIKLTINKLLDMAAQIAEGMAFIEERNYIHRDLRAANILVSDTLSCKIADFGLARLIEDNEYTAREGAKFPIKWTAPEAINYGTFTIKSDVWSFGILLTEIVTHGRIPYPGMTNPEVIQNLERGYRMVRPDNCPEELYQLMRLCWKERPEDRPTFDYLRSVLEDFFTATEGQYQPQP

In the case of `CC(=O)N[C@H](C(N)=O)[C@H]1CCc2cc(OP(=O)(O)O)ccc21` (racemic), the ID50 in test [1] was above 3000 µM; in test [2] it was above 3000 µM; in test [3], 1500 µM; in test [4], above 3000 µM; in test [5] it was above 3000 µM; in test [6] it was 1500 µM.
Turning to `CC(=O)N1CC2Cc3cc(O)ccc3C(C)(C2)C1` (racemic), the ID50 in test [2] is above 6000 µM; in test [3], above 5000 µM; in test [4], above 3000 µM; in test [5], above 6000 µM; in test [6], above 6000 µM.
Regarding `N[C@@H](Cc1ccc(OP(=O)(O)O)cc1)C(=O)O`, the ID50 is 6200 µM in test [1]; 2300 µM in test [2]; 3500 µM in test [3]; above 33000 µM in test [4]; 3500 µM in test [5]; 5000 µM in test [6].
For `CC(=O)N[C@@H](Cc1ccc(OP(=O)(O)O)cc1)C(N)=O`, the ID50 in test [2] was 400 µM; in test [3], 1500 µM; in test [4], above 3000 µM; in test [5], 1000 µM; in test [6] it was above 3000 µM.
As for `CC(=O)N1CC2Cc3cc(OP(=O)(O)O)ccc3C(C)(C2)C1` (racemic), the ID50 is above 3000 µM in test [2]; 1300 µM in test [3]; above 3000 µM in test [4]; 900 µM in test [5]; above 3000 µM in test [6].
`CC(=O)N[C@H](C(N)=O)[C@@H]1CCc2cc(OP(=O)(O)O)ccc21` (racemic): the ID50 in test [1] is above 3000 µM; in test [2], above 3000 µM; in test [3], 1500 µM; in test [4] it was above 3000 µM; in test [5], above 3000 µM; in test [6], above 3000 µM.
